Key:
CCRF-CEM = test: Growth inhibition of human CCRF-CEM cells assessed as cell growth at 10^-5 M after 48 hrs by sulforhodamine B assay relative to control; assay type: functional; settings: read-out: Activity
How it was run: (§1)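 NCI ~60 human tumour cell line screen. Single concentration of 10^-5 M added to cultures for 48 h. End point by sulforhodamine B protein staining read spectrophotometrically. Percent growth relative to untreated control cells.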

[1] = Growth inhibition of human SF539 cells assessed as cell growth at 10^-5 M after 48 hrs by sulforhodamine B assay relative to control; assay type: functional; settings: SF-539, 48 h, read-out: Activity
How it was run: (§2)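 NCI primary screen, one-dose format across about 60 human tumour cell lines. Single addition at 10^-5 M with 48 h incubation; SRB protein-binding dye end point read spectrophotometrically. Reported as percent growth of treated cells versus untreated controls.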

Rattus norvegicus [2] = test: Ulcerogenic activity in albino rat carrageenan-induced paw edema model assessed as ulcer index at 0.28 mmol/kg, po (reference value: 0.60 +/- 0.05); assay type: toxicity, organism-based; settings: in vivo
How it was run: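 Rats given the compound orally at 0.28 mmol/kg, suspended in 0.5% aqueous CMC; vehicle-only control, n = 4 per group. Gastric ulcers graded by area: I (<1 mm²), II (1–3 mm²), III (>3 mm²). Ulcer index = 1×(level I count) + 2×(level II) + 3×(level III). Mean ± SEM, one-way ANOVA versus control.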

Rattus norvegicus [3] = test: Antiinflammatory activity in albino rat assessed as inhibition of carrageenan-induced paw edema at 0.28 mmol/kg, po administered 30 mins prior to carrageenan-challenge measured after 4 hrs relative to control; assay type: functional
How it was run: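 Male albino rats in groups of four were fasted 24 h with water allowed. Dosing was oral at 0.28 mmol/kg, suspended in 0.5% w/v CMC; controls got CMC alone. After 30 min, 0.1 ml of 1% carrageenan in saline went subplantar into the right hind paw and saline into the left. Paw thickness was read by caliper before and at 1–5 h. % inhibition = [(VR−VL)control−(VR−VL)treated]/(VR−VL)control ×100. Mean ± SEM, n = 4, one-way ANOVA vs control.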

PC-3 = test: Growth inhibition of human PC3 cells assessed as cell growth at 10^-5 M after 48 hrs by sulforhodamine B assay relative to control; assay type: functional; settings: PC-3, 48 h, read-out: Activity; how it was run: as §2
SR = test: Growth inhibition of human SR cells assessed as cell growth at 10^-5 M after 48 hrs by sulforhodamine B assay relative to control; assay type: functional; settings: read-out: Activity
How it was run: (§3)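 NCI primary screen across about 60 human tumour cell lines. Single dose of 10^-5 M, cultures incubated 48 h, end point by sulforhodamine B protein staining read spectrophotometrically. Results are given as percent growth of treated cells relative to untreated control cells.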

[4] = Induction of nitric oxide release in HCl buffer at 10^-4 M at pH 1 after 1 hr by Griess colorimetric method in presence of N-acetylcysteine; assay type: physicochemical; settings: pH 1, 1 h, 100 µM
How it was run: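 Same Griess nitrite procedure at 10^-4 M final drug with N-acetylcysteine at 37 °C, but with 0.1 N HCl (pH 1) in place of the pH 7.4 phosphate buffer. Absorbance at 546 nm against a sodium nitrite calibration curve.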

[5] = Growth inhibition of human HCC2998 cells assessed as cell growth at 10^-5 M after 48 hrs by sulforhodamine B assay relative to control; assay type: functional; settings: HCC 2998, 48 h, read-out: Activity; how it was run: as §1
LOX IMVI = test: Growth inhibition of human LOXIMVI cells assessed as cell growth at 10^-5 M after 48 hrs by sulforhodamine B assay relative to control; assay type: functional; settings: read-out: Activity; how it was run: as §2
HCT-15 = test: Growth inhibition of human HCT15 cells assessed as cell growth at 10^-5 M after 48 hrs by sulforhodamine B assay relative to control; assay type: functional; settings: HCT-15, 48 h, read-out: Activity; how it was run: as §1
SK-MEL-5 = test: Growth inhibition of human SK-MEL-5 cells assessed as cell growth at 10^-5 M after 48 hrs by sulforhodamine B assay relative to control; assay type: functional; settings: SK-MEL-5, 48 h, read-out: Activity; how it was run: as §3
ACHN = test: Growth inhibition of human ACHN cells assessed as cell growth at 10^-5 M after 48 hrs by sulforhodamine B assay relative to control; assay type: functional; settings: read-out: Activity; how it was run: as §1
[6] = Induction of nitric oxide release in phosphate buffer at 10^-4 M at pH 7.4 after 4 hrs by Griess colorimetric method in presence of N-acetylcysteine; assay type: physicochemical; settings: pH 7.4, 4 h, 100 µM
How it was run: (§4)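 Final drug concentration 10^-4 M, added from DMF into 1:1 50 mM phosphate buffer (pH 7.4)/MeOH containing 5 × 10^-4 M N-acetylcysteine, at 37 °C. Nitrite read with Griess reagent after 10 min at room temperature, absorbance at 546 nm. Calibration with sodium nitrite standards (10–80 nmol/ml). Reported as mol NO per mol, n = 4 reaction mixtures.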

[7] = Growth inhibition of human OVCAR5 cells assessed as cell growth at 10^-5 M after 48 hrs by sulforhodamine B assay relative to control; assay type: functional; settings: OVCAR-5, 48 h, read-out: Activity; how it was run: as §2
[8] = Induction of nitric oxide release in phosphate buffer at 10^-4 M at pH 7.4 after 3 hrs by Griess colorimetric method in presence of N-acetylcysteine; assay type: physicochemical; settings: pH 7.4, 3 h, 100 µM; how it was run: as §4
MCF7 = test: Growth inhibition of human MCF7 cells assessed as cell growth at 10^-5 M after 48 hrs by sulforhodamine B assay relative to control; assay type: functional; settings: MCF7, 48 h, read-out: Activity; how it was run: as §2
IGROV-1 = test: Growth inhibition of human IGROV1 cells assessed as cell growth at 10^-5 M after 48 hrs by sulforhodamine B assay relative to control; assay type: functional; settings: IGROV-1, 48 h, read-out: Activity; how it was run: as §1
NCI-H522 = test: Growth inhibition of human NCI-H522 cells assessed as cell growth at 10^-5 M after 48 hrs by sulforhodamine B assay relative to control; assay type: functional; settings: NCI-H522, 48 h, read-out: Activity; how it was run: as §2
NCI-H322M = test: Growth inhibition of human NCI-H322M cells assessed as cell growth at 10^-5 M after 48 hrs by sulforhodamine B assay relative to control; assay type: functional; settings: read-out: Activity; how it was run: as §2
[9] = Growth inhibition of human UO31 cells assessed as cell growth at 10^-5 M after 48 hrs by sulforhodamine B assay relative to control; assay type: functional; settings: UO-31, 48 h, read-out: Activity; how it was run: as §3
U-251 = test: Growth inhibition of human U251 cells assessed as cell growth at 10^-5 M after 48 hrs by sulforhodamine B assay relative to control; assay type: functional; settings: U-251, 48 h, read-out: Activity; how it was run: as §3
OVCAR-3 = test: Growth inhibition of human OVCAR3 cells assessed as cell growth at 10^-5 M after 48 hrs by sulforhodamine B assay relative to control; assay type: functional; settings: OVCAR-3, 48 h, read-out: Activity; how it was run: as §2
[10] = Growth inhibition of human EKVX cells assessed as cell growth at 10^-5 M after 48 hrs by sulforhodamine B assay relative to control; assay type: functional; settings: read-out: Activity; how it was run: as §1
M14 = test: Growth inhibition of human M14 cells assessed as cell growth at 10^-5 M after 48 hrs by sulforhodamine B assay relative to control; assay type: functional; settings: M14, 48 h, read-out: Activity; how it was run: as §2
MDA-MB-435 = test: Growth inhibition of human MDA-MB-435 cells assessed as cell growth at 10^-5 M after 48 hrs by sulforhodamine B assay relative to control; assay type: functional; settings: MDA-MB-435, 48 h, read-out: Activity; how it was run: as §2

With C/C(=N\O)c1ccc(NC(=O)CSc2nnc(-c3ccccc3)n2-c2ccccc2)cc1 the growth at 10 µM (CCRF-CEM) was 92%, the growth at 10 µM [1] was 97.2% and the UI (Rattus norvegicus [2]) was 0.95. For the same compound, the inhibition in vivo at 280 µmol/kg (Rattus norvegicus [3]) was 67%, the growth at 10 µM (PC-3) was 104% and the growth at 10 µM (SR) was 106%. The Activity [4] was “Not Active”, the growth at 10 µM [5] was 28.6% and the growth at 10 µM (LOX IMVI) was 82.9%. It also gave a growth at 10 µM (HCT-15) of 84%, a growth at 10 µM (SK-MEL-5) of 94.5% and a growth at 10 µM (ACHN) of 85.7%. For the same compound, the Activity [6] was 0.23 mol/mol, the growth at 10 µM [7] was 84.7% and the Activity [8] was 0.2 mol/mol. It also gave a growth at 10 µM (MCF7) of 62.5%, a growth at 10 µM (IGROV-1) of 81.4% and a growth at 10 µM (NCI-H522) of 53.3%. It also gave a growth at 10 µM (NCI-H322M) of 66.7%, a growth at 10 µM [9] of 90.6% and a growth at 10 µM (U-251) of 63.6%. For the same compound, the growth at 10 µM (OVCAR-3) was 87.3%, the growth at 10 µM [10] was 91.9% and the growth at 10 µM (M14) was 100%. For the same compound, the growth at 10 µM (MDA-MB-435) was 118%.
COc1ccc(-c2nnc(SCC(=O)Nc3ccc(/C(C)=N/O)cc3)n2-c2ccccc2)cc1OC showed a growth at 10 µM (CCRF-CEM) of 98.5%, a growth at 10 µM [1] of 43% and a UI (Rattus norvegicus [2]) of 1.11. It also gave an inhibition in vivo at 280 µmol/kg (Rattus norvegicus [3]) of 79%, a growth at 10 µM (PC-3) of 110% and a growth at 10 µM (SR) of 95.4%. The Activity [4] was “Not Active”, the growth at 10 µM [5] was 94% and the growth at 10 µM (LOX IMVI) was 80.1%. For the same compound, the growth at 10 µM (HCT-15) was 98.6%, the growth at 10 µM (SK-MEL-5) was 94.6% and the growth at 10 µM (ACHN) was 75.5%. It also gave an Activity [6] of 0.39 mol/mol, a growth at 10 µM [7] of 97% and an Activity [8] of 0.23 mol/mol. It also gave a growth at 10 µM (MCF7) of 69.2%, a growth at 10 µM (IGROV-1) of 70.9% and a growth at 10 µM (NCI-H522) of 35.3%. For the same compound, the growth at 10 µM (NCI-H322M) was 75.7%, the growth at 10 µM [9] was 104% and the growth at 10 µM (U-251) was 34.4%. The growth at 10 µM (OVCAR-3) was 82%, the growth at 10 µM [10] was 71.1% and the growth at 10 µM (M14) was 89.9%. For the same compound, the growth at 10 µM (MDA-MB-435) was 104%.

Reference: ChEMBL document CHEMBL3102806, “1,2,4-Triazole/oxime hybrids as new strategy for nitric oxide donors: Synthesis, anti-inflammatory, ulceroginicity and antiproliferative activities” (Eur J Med Chem, 2014)
